According to PubChem BioAssay AID743061 (The Scripps Research Institute Molecular Screening Center, 2013):

Target: Methionine--tRNA ligase, mitochondrial (Homo sapiens) (UniProt Q96GW9)
Test: human mtMetRS tRNA charging inhibition – biochemical, radioactivity, round 1, selectivity assay for T. brucei MetRS inhibitor project, late-stage follow-up (AID 743061);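 also: 0% = DMSO with full reaction and 100% = DMSO wells lacking tRNA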
Details: recombinant human mtMetRS, [3H]Met tRNA charging, at 1 µM, stronger effect = higher value
Procedure, shortened: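 Material: Recombinant human mitochondrial methionyl-tRNA synthetase (MetRS) | Medium: pH 8.0 buffer, 2.5 mM ATP | Reagent: [3H]Met 240 nM plus bulk E. coli tRNA | Compound: 10 and 1 µM | Schedule: 15 min compound–enzyme preincubation, then 1 h reaction at room temperature | Measured by: Scintillation counts of TCA-precipitated charged tRNA on filters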

SMILES	inhibition
CC(=O)c1cn(CC(=O)Nc2cccc(C(F)(F)F)c2)c2ccccc12	-20.4%
O=C(NNC(=O)c1cc(-c2ccc(Cl)c(Cl)c2)nc2ccccc12)Nc1ccccc1	-17.1%
O=C(NCc1nc2ccccc2[nH]1)C1=C[C@@H](c2ccc3c(c2)OCO3)C[C@@H](OCCCCO)O1	-3.63%
CCN(C(=O)Cn1cc(C(=O)C(=O)N2CCOCC2)c2ccccc21)c1ccccc1	-12.3%
O=C1CC(N(CCc2ccccc2)C(=S)Nc2ccccc2)C(=O)N1c1ccc(Br)cc1 (stereo unspecified)	-25.5%
Cc1cccc2[nH]c(C3CCCN(C(=O)c4cccc5cccnc45)C3)nc12 (stereo unspecified)	-4.24%
CC(=O)c1c[nH]c(C(=O)NCc2cccc(C(F)(F)F)c2)c1	-7.99%
COc1cccc(NC(=O)CSc2nnc3c(n2)[nH]c2ccc(C)cc23)c1	49.7%
O=C(Cn1cnc2ccccc21)Nc1cccc([N+](=O)[O-])c1	-15.4%
Clc1ccc(-c2nnc(SCc3nc4ccccc4[nH]3)o2)c(Cl)c1	-3.17%
Cc1cc2cc(C(=O)N3CCCC(c4nc5ccccc5[nH]4)C3)ccc2o1 (stereo unspecified)	-13.2%
O=C(Cn1cc(C(=O)C(=O)N2CCCC2)c2ccccc21)Nc1ccccc1	-7.71%
CC1Cc2ccccc2N1C(=O)Cn1cc(C(=O)C(=O)N2CCOCC2)c2ccccc21 (stereo unspecified)	-0.48%
COc1ccc(OCC(O)CNC(=O)Nc2ccc(Cl)cc2)cc1 (stereo unspecified)	-6.26%
O=C(CC=NOCc1ccc([N+](=O)[O-])cc1)Nc1ccc(Cl)cc1	-13%
O=C(NCc1nc2ccccc2[nH]1)C1=C[C@H](c2ccc(Br)cc2)C[C@H](OCCCCO)O1	-6.37%
